Source: ChEMBL document CHEMBL1772934, “Applications of 2-arylhydrazononitriles in synthesis: preparation of new indole containing 1,2,3-triazole, pyrazole and pyrazolo[1,5-a]pyrimidine derivatives and evaluation of their antimicrobial activities” (2011)

Assays:
Assay type in all cases: functional
Details in all cases: read-out: DIZ
Escherichia coli = assay: Antimicrobial activity against Escherichia coli at 1 mg/ml after 24 hrs by agar well diffusion method
Procedure, shortened: (§1)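 A 0.1 mL aliquot of each bacterial strain was spread on nutrient agar. 4 mm wells were cut with a sterile cork borer and filled with compound in DMSO at a final concentration of 1 mg mL-1. Plates were incubated at 37 °C for 24 h. The inhibition zone diameter around each well was measured and averaged over triplicate measurements.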

Staphylococcus aureus = assay: Antimicrobial activity against Staphylococcus aureus at 1 mg/ml after 24 hrs by agar well diffusion method; procedure, shortened: as §1
Bacillus subtilis = assay: Antimicrobial activity against Bacillus subtilis at 1 mg/ml after 24 hrs by agar well diffusion method; procedure, shortened: as §1
Candida albicans = assay: Antimicrobial activity against Candida albicans at 1 mg/ml after 48 hrs by agar well diffusion method
Procedure, shortened: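 A 0.1 mL aliquot of the yeast was spread on potato dextrose agar. 4 mm cork-borer wells received compound in DMSO at a final concentration of 1 mg mL-1. Plates were incubated at 25 °C for 48 h. The inhibition zone diameter was read and averaged over triplicate measurements.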

Compound	zone of inhibition at 1000 µg/mL (Escherichia coli)	zone of inhibition at 1000 µg/mL (Staphylococcus aureus)	zone of inhibition at 1000 µg/mL (Bacillus subtilis)	zone of inhibition at 1000 µg/mL (Candida albicans)
Cc1[nH]c2ccccc2c1C(=O)c1nn(-c2ccccc2)nc1NC(=O)/C(C#N)=C/N(C)C	0 mm	0 mm	2.5 mm	0 mm
Cn1cc(C(=O)c2nn(-c3ccccc3)nc2N)c2ccccc21	6.7 mm	12.2 mm	6 mm	10.7 mm
Cc1[nH]c2ccccc2c1C(=O)c1nn(-c2ccccc2)nc1N	8.7 mm	12 mm	12 mm	8.7 mm
Cc1[nH]c2ccccc2c1C(=O)c1nn(-c2ccccc2)nc1NC(=O)CC#N	6.2 mm	0 mm	9.3 mm	0 mm
Cc1[nH]c2ccccc2c1C(=O)c1nn(-c2ccccc2)nc1NC(=O)c1cn[nH]c1N	0 mm	0 mm	11.3 mm	0 mm
Cn1cc(C(=O)c2nn(-c3ccccc3)nc2NC(=O)CC#N)c2ccccc21	0 mm	0 mm	6 mm	0 mm
Cc1[nH]c2ccccc2c1-c1c(C#N)c(=O)[nH]c2nn(-c3ccccc3)nc12	4 mm	0 mm	6 mm	0 mm
Cc1[nH]c2ccccc2c1C(=O)c1nn(-c2ccccc2)nc1NC(=O)c1cnn2c(-c3ccccc3)ccnc12	5 mm	0 mm	8 mm	0 mm
Cn1cc(C(=O)c2nn(-c3ccccc3)nc2NC(=O)c2cnn3c(-c4cccs4)ccnc23)c2ccccc21	0 mm	0 mm	4 mm	5.7 mm
Cn1cc(C(=O)CC#N)c2ccccc21	0 mm	0 mm	2 mm	0 mm
Cc1[nH]c2ccccc2c1C(=O)CC#N	0 mm	0 mm	3.3 mm	0 mm
Cn1cc(C(=O)/C(C#N)=N/Nc2ccccc2)c2ccccc21	0 mm	0 mm	2.7 mm	0 mm
Cc1[nH]c2ccccc2c1C(=O)/C(C#N)=N/Nc1ccccc1	0 mm	0 mm	1.3 mm	0 mm
CN(C)/C=C(\C#N)C(=O)Nc1nn(-c2ccccc2)nc1C(=O)c1cn(C)c2ccccc12	0 mm	0 mm	3.3 mm	0 mm
Cn1cc(C(=O)c2nn(-c3ccccc3)nc2NC(=O)c2cn[nH]c2N)c2ccccc21	0 mm	0 mm	2.7 mm	0 mm
Cn1cc(-c2c(C#N)c(=O)[nH]c3nn(-c4ccccc4)nc23)c2ccccc21	0 mm	0 mm	2 mm	0 mm
Cn1cc(C(=O)c2nn(-c3ccccc3)nc2NC(=O)c2cnn3c(-c4ccccc4)ccnc23)c2ccccc21	0 mm	0 mm	3.3 mm	0 mm
Cc1cccc(-c2ccnc3c(C(=O)Nc4nn(-c5ccccc5)nc4C(=O)c4cn(C)c5ccccc45)cnn23)n1	0 mm	0 mm	2.7 mm	0 mm
Cn1cc(C(=O)c2nn(-c3ccccc3)nc2NC(=O)/C(C#N)=C/C=C/c2ccccc2)c2ccccc21	0 mm	0 mm	2.7 mm	0 mm
Cc1[nH]c2ccccc2c1C(=O)c1nn(-c2ccccc2)nc1NC(=O)/C(C#N)=C/C=C/c1ccccc1	0 mm		3 mm	0 mm
CC1(C)S[C@@H]2[C@H](NC(=O)[C@H](N)c3ccccc3)C(=O)N2[C@H]1C(=O)O [AMPICILLIN]	22 mm	5 mm	1 mm	
